Source: PubChem BioAssay (Johns Hopkins Ion Channel Center)
Sampled rows, rich in hits. Any-hit rate of the full collection: about 3.5%.
RGS4 block: human RGS4 inhibition; P49798; HEK293 M3R/RGS4 inducible, Fluo-4 calcium flux; stronger effect = higher value; triggered by carbachol at its EC20; B-score at 10 µM; 310,000 compounds, 0.45% hits; AID 463165;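 active = B-score, a plate-corrected calcium signal, over three deviations above library mean, with baseline fluorescence within five deviations of library mean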;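 note: RGS4 expression induced by doxycycline in cells with stable M3 receptor; B-score is computed from the integrated fluorescence ratio over baseline after carbachol; higher B-score means a larger calcium signal and so more RGS4 inhibition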
Target sequence (P49798 whole entry, looked up): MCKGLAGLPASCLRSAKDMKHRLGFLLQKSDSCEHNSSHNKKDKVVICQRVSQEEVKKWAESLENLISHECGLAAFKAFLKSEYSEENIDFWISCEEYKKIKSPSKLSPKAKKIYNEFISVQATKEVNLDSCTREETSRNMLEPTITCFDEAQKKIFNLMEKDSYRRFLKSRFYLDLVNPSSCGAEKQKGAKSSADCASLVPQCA
MrgX1 antagonist: blocks BAM8-22 activation of human MrgX1 receptor. Q96LB2. MRGX1-HEK293 calcium flux, Fluo-4, BAM8-22 antagonism; stronger effect = lower value. B-score at 10 µM. 310,000 compounds, 1.3% hits. AID 588676;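 active = calcium-response B-score plate-corrected more than 3 library SD below zero, starting fluorescence within 5 deviations, no agonist response on first addition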;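 note: peak minus trough fluorescence over baseline after final BAM8-22 challenge near maximal dose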
Target sequence (Q96LB2 whole entry, looked up): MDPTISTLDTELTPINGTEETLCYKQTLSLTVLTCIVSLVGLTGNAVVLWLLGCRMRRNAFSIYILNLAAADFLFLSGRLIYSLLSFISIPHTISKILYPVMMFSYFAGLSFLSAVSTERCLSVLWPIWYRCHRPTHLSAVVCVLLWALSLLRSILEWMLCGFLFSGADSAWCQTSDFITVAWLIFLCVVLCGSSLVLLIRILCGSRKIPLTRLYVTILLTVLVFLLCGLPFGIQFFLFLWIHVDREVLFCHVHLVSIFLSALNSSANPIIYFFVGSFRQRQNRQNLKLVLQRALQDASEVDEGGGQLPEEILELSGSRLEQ
RGS4 pot: potentiators or activators of RGS4; HEK293 M3R/inducible RGS4, carbachol calcium flux Fluo4; stronger effect = lower value; B-score at 10 µM; 310,000 compounds, 0.92% hits; AID 463111;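 active = B-score of the integrated calcium signal more than 4 SD below the library mean, with starting fluorescence not abnormally high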;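 note: negative B-score means reduced calcium response which marks RGS4 activation or potentiation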
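Reagent: ECmax carbachol challenge; Test system: M3R-expressing HEK293 line, RGS4 induced by doxycycline; Schedule: overnight RGS4 induction, 30 min dye load 37 °C, 20 min compound RT; Detection: calcium dye Fluo4 fluorescence; Read-out: Agonist-evoked peak-minus-minimum fluorescence over baseline, integrated ratio, B score.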
MrgX1 allo act: allosterically activates human MrgX1 receptor signaling; Q96LB2; MrgX1-HEK293, Fluo-4 calcium flux, FDSS; stronger effect = higher value; B-score at 10 µM; 310,000 compounds, 0.63% hits;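 active = plate-corrected calcium response at least 3 library SD above typical, normal starting fluorescence, not activating the receptor alone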;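 note: compound read alongside a low EC10 to EC30 dose of BAM8-22 agonist; peak minus trough fluorescence over baseline measured at the second addition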
MrgX1 agonist: human MrgX1 receptor agonism, primary screen. Q96LB2. AID 588627. 310,000 compounds, 0.44% hits. MrgX1-HEK293 cells, Fluo-4 calcium fluorescence, agonist mode; stronger effect = higher value. B-score at 10 µM;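 active = calcium response B-score plate-corrected fluorescence ratio at least 3 library SD, with starting fluorescence B-score inside 5 SD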
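System – MrgX1-expressing HEK293 cells · Incubation – cells plated overnight, dye loaded 0.5 h 37 °C, 0.5 h room temperature · Technique – kinetic Fluo-4 NW fluorescence of intracellular calcium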
MrgX1 ant reconf: human MrgX1 receptor antagonism, re-confirmation screen; remaining BAM8-22 calcium response % of control (stronger effect = lower value), % at 10 µM; shares compounds with MrgX1 antagonist; AID 602420; 2,300 compounds, 19% hits; MrgX1-HEK293, BAM8-22 calcium flux, Fluo-4; stronger effect = lower value;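 active = remaining agonist calcium response no higher than 100% minus 3 SD of agonist-only control wells, with starting fluorescence near control levels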;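 note: agonist BAM8-22 given at a near maximal EC90 to ECmax level; peak minus minimum fluorescence divided by baseline after agonist addition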
HEK293 Ca flux: activity in parental HEK293 cells lacking MrgX1; shares compounds with MrgX1 antagonist; Fluo-4 calcium fluorescence, FDSS; fluorescence ratio F(max-min)/F0 at 10 µM; 4,000 compounds, 2% hits; AID 624111;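 active = duplicate-averaged calcium fluorescence ratio at least three times the standard deviation of buffer wells, a nonspecific response in parental cells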
HEK293 Ca counter: activity in parental HEK293 cells without MrgX1. fluorescence ratio F(max-min)/F0 at 10 µM. shares compounds with MrgX1 antagonist. parental HEK293 calcium flux, Fluo-4 fluorescence ratio; stronger effect = higher value. 4,000 compounds, 0.4% hits;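 active = calcium fluorescence ratio, averaged over duplicates, at least 3 SD of the buffer-well ratio, meaning a nonspecific response in receptor-free cells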;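 note: untransfected parental HEK293 lacking MrgX1 used as counterscreen for MrgX1 allosteric activators; fluorescence change taken during the second addition on a kinetic imager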
HEK293 Ca cntr2: activity in parental HEK293 cells lacking MrgX1 receptor; shares compounds with MrgX1 antagonist; Fluo-4 calcium fluorescence (FDSS); stronger effect = higher value; fluorescence ratio F(max-min)/F0 at 10 µM; 4,000 compounds, 8.7% hits; AID 624115;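 active = calcium fluorescence ratio at least three times the spread of buffer wells, meaning a non-specific response in parental cells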
Active calls of the source: *; i = inactive; . = no result given.

SMILES	RGS4 block	MrgX1 antagonist	RGS4 pot	MrgX1 allo act	MrgX1 agonist	MrgX1 ant reconf	HEK293 Ca flux	HEK293 Ca counter	HEK293 Ca cntr2
COc1ccc(N2C(=S)NC(C)(C)CC2(C)c2ccc(OC(C)=O)cc2OC(C)=O)cc1 (stereo not given)	i	-4.56*	i	i	i	i	i	i	i
CCOC(=O)c1c(C)[nH]c(C)c1S(=O)(=O)N(C)CC(=O)Nc1cc(C)ccc1OC	i	-9.1*	i	i	i	i	i	i	i
O=C(COC(=O)c1ccc(-c2ccc([N+](=O)[O-])cc2)o1)NC(=O)NC12CC3CC(CC(C3)C1)C2	i	i	i	i	i	.	.	.	.
COc1ccc(OC)c(S(=O)(=O)NCC(c2ccco2)S(=O)(=O)c2ccccc2)c1 (stereo not given)	i	i	i	i	i	.	.	.	.
C=CCOC(=O)C1=C(C)N(C)C(=O)NC1c1cc2c(cc1Br)OCO2 (stereo not given)	i	-4.65*	i	i	i	85.4%*	i	i	i
Cc1nn(-c2ccccc2)nc1C(=O)Nc1ccc2c(c1)OCCO2	i	-12*	i	i	i	i	i	i	i
Nc1c(C(=O)N/N=C/c2cccnc2)oc2nc(-c3ccco3)cc(-c3ccco3)c12	i	i	i	i	i	.	.	.	.
CCNC(=O)c1ccccc1SCc1ccccc1	i	i	i	i	i	.	.	.	.
Clc1ccc(-c2cc(CN3CCOCC3)no2)cc1	i	i	i	i	i	.	.	.	.
CC(=O)Nc1ccc(S(=O)(=O)/N=C2/NC(=O)/C(=C\c3ccco3)S2)cc1	i	i	i	i	i	.	.	.	.
CC(=O)c1c(C)[nH]c(C(=O)OCCOc2ccccc2)c1C	i	i	i	i	i	.	.	.	.
C[C@H](NC(=O)c1nc[nH]c1C(=O)N[C@@H](CCCCNC(=O)OC(C)(C)C)C(=O)OC(C)(C)C)C(=O)OCc1ccccc1	i	i	i	i	i	.	.	.	.
CCCC(C)NC(C)C(=O)NC1CCCC1 (stereo not given)	i	-4.97*	i	i	i	i	i	i	i
O=C(N/N=C/c1cc2cc3c(cc2nc1Cl)OCCO3)c1ccccc1O	i	i	i	i	i	.	.	.	.
Cc1ccc(S(=O)(=O)n2nnc3ccccc32)c(C)c1C	i	-4.8*	i	i	i	i	i	i	i
CN(Cc1ccccc1)C(=O)c1ccc(NC(=O)c2ccccc2)cc1	i	-5.53*	i	i	i	i	i	i	i
CCOC(=O)c1cccc(NC(=O)Cn2nc(C)n3cccc3c2=O)c1	i	i	i	i	i	.	.	.	.
Cc1ccc(S(=O)(=O)N2CCN(CC(O)c3ccccc3)CC2)cc1C (stereo not given)	i	-4.96*	i	i	i	i	i	i	i
CC(C)OC(=O)c1ccc(COC(=O)c2cnccn2)cc1	i	-5.36*	i	i	i	i	i	i	i
Cc1ccc(-c2nc3ncccn3c2Nc2ccc3c(c2)OCO3)o1	i	-5.35*	i	i	i	i	i	i	i
COc1cc(OC)c(OC)cc1CNC(=O)CCN1C(=O)c2cccc([N+](=O)[O-])c2C1=O	i	i	i	i	i	.	.	.	.
COC(=O)C1=C(C)NC(=O)C1(Nc1ccc(Cl)cn1)C(F)(F)F (stereo not given)	i	-4.64*	i	i	i	i	i	i	i
Cc1cc(SCC(=O)Nc2cccc(S(N)(=O)=O)c2)c(C)cc1Br	i	-9.77*	i	i	i	i	i	i	i
C=CCn1c(Cc2cccs2)nnc1SCC(=O)NC1CC1	i	-8.77*	i	i	i	i	i	i	i
Cc1cc(C)cc(-n2c(C)cc(/C=N/NC(=O)c3ccncc3)c2C)c1	i	i	i	i	i	.	.	.	.
SMILES	RGS4 block	MrgX1 antagonist	RGS4 pot	MrgX1 allo act	MrgX1 agonist	MrgX1 ant reconf	HEK293 Ca flux	HEK293 Ca counter	HEK293 Ca cntr2
CCCC(CCC(=O)NC1CCCCC1)C(=O)O (stereo not given)	i	i	i	i	i	.	.	.	.
CCCOc1ccc(CNC(=S)Nc2ccccc2)cc1Cl	i	-6.74*	i	i	i	77.1%*	i	i	i
CCN1CCN(/C=N/c2nc3c(s2)CCCC3)CC1	i	-4.51*	i	i	i	i	i	i	i
CCC(C)NC(=O)C1c2ccccc2C(=O)N(c2ccc(OC)cc2)C1c1ccc(OC)cc1 (stereo not given)	i	-6.46*	i	i	i	i	i	i	i
Cc1cc(NC(=S)Nc2cccnc2)ccc1Br	i	-5.24*	i	i	i	85.6%*	i	i	i
COc1ccc(C(=O)COC(=O)COc2cc(C)cc(C)c2)cc1	i	i	i	i	i	.	.	.	.
Cc1cc(C)c(NC(=O)CSc2ccc(-c3cccnc3)nn2)c(C)c1	i	i	i	i	i	.	.	.	.
O=S1(=O)N=C2CCCCCN2C(c2ccccc2)N1 (stereo not given)	i	-4.62*	i	i	i	85.2%*	i	i	i
CC1CCCN(C(=O)C2c3ccccc3C(=O)N3CCc4ccccc4C23)C1 (stereo not given)	i	-5.54*	i	i	i	i	i	i	i
COc1ccc(CNC(=O)C2CCC(CNc3c(N4CCC(C)CC4)c(=O)c3=O)CC2)cc1 (stereo not given)	i	i	i	i	i	.	.	.	.
NS(=O)(=O)c1ccc(CCNC(=O)c2ccc([N+](=O)[O-])s2)cc1	i	i	i	i	i	.	.	.	.
